Experimental data taken from ChEMBL document CHEMBL3425433, “Discovery of bicyclic pyrazoles as class III histone deacetylase SIRT1 and SIRT2 inhibitors” (Bioorg Med Chem Lett, 2015).
Activity calls are given as the source filed them. The calls are words filed in the database; no cut-off is given here.

How the values were obtained:
[1] = biological target: T1, NAD-dependent protein deacetylase sirtuin-2 (Homo sapiens) (UniProt Q8IXJ6); test: Inhibition of His-tagged human recombinant SIRT2 expressed in Escherichia coli at 20 uM using Cbz-Lys(Ac)-AMC as substrate by fluorescence assay
T1 sequence (whole entry): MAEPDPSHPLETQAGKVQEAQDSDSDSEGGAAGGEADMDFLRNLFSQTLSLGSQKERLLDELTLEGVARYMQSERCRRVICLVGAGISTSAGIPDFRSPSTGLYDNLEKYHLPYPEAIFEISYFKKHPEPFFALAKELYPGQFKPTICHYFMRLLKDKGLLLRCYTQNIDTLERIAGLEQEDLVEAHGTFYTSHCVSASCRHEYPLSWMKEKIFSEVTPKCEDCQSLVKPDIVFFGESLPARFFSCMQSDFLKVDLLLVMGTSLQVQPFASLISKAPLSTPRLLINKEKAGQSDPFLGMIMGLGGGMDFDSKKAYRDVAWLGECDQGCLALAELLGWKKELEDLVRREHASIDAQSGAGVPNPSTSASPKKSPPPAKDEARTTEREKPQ
Summary of the method: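 Fluorescence deacetylase assay with in-house Cbz-Lys(Ac)-AMC substrate. Values are means of three experiments on racemic material. Single-point lines were tested at 20 µM, and less than 20% inhibition was scored as no inhibition.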

Histone deacetylase 1 = Histone deacetylase 1 (Homo sapiens, UniProt Q13547); test: Inhibition of HDAC1 (unknown origin)
[2] = biological target: T2, Histone deacetylase 7 (Homo sapiens) (UniProt Q8WUI4); test: Inhibition of HDAC7 (unknown origin)
T2 sequence (whole entry): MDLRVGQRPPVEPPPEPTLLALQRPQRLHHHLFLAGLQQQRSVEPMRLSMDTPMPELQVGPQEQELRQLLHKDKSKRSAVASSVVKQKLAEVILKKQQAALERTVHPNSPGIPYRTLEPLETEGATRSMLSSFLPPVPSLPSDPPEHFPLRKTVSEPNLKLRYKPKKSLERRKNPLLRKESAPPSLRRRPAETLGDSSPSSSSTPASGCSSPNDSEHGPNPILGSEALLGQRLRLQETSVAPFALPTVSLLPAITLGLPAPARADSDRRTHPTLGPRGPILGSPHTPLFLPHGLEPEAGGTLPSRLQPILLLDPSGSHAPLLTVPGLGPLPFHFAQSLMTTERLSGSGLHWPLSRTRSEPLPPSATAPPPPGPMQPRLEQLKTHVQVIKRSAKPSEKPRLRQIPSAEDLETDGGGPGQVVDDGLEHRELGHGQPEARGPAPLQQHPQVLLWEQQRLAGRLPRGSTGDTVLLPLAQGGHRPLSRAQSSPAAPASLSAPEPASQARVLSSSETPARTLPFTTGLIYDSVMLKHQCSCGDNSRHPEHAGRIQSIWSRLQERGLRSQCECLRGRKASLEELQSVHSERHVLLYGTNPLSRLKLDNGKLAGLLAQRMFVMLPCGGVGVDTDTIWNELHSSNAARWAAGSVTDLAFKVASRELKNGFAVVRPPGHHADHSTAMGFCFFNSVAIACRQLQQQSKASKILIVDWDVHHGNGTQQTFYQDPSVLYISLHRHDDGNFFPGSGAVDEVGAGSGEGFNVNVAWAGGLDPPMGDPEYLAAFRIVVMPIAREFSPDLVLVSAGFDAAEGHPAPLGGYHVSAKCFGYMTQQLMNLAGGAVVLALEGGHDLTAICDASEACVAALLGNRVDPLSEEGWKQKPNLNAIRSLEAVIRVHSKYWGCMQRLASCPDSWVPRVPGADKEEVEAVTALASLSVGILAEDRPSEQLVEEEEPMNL

[3] = biological target: T3, NAD-dependent protein deacetylase sirtuin-1 (Homo sapiens, UniProt Q96EB6); test: Inhibition of His-tagged human recombinant SIRT1 expressed in Escherichia coli using Cbz-Lys(Ac)-AMC as substrate by fluorescence assay
T3 sequence (Q96EB6 whole entry): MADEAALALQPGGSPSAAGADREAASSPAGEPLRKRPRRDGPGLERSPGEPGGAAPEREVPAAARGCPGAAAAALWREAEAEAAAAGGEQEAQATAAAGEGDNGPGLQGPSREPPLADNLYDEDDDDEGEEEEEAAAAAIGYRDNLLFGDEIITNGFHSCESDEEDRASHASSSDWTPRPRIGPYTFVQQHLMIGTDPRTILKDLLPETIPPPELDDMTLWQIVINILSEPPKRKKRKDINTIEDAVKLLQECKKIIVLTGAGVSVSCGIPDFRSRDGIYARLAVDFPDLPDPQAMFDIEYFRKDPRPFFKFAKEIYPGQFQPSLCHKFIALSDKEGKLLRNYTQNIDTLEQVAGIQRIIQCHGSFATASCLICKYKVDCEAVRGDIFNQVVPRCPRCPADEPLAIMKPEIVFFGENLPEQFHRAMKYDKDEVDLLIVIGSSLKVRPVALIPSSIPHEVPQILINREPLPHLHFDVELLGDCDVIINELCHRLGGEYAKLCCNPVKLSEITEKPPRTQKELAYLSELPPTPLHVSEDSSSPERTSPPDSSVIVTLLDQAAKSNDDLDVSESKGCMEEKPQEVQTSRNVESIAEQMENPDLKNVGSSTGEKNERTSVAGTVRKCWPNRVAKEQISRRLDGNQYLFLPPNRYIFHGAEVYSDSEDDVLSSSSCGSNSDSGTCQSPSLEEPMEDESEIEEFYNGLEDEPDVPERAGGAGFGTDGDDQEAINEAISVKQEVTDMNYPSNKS

[4] = biological target: T4, NAD-dependent protein deacetylase sirtuin-1 (Homo sapiens) (UniProt Q96EB6); test: Inhibition of SIRT1-mediated endogenous p53 deacetylase activity in human Namalwa cells assessed as concentration required to […] to twice the basal level after 3 hrs by ELISA; assay type: cell-based
T4 sequence (whole entry): T3 sequence (Q96EB6 whole entry)
Summary of the method: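 Namalwa cells, 50,000/well, were exposed 3 h at 37 °C, 5% CO2, to 0.005–50 µM final (0.95% DMSO). Lysates were ELISA-captured on anti-p53 (DO-1), probed overnight with anti-acetyl-Lys382-p53, then HRP conjugate and Amplex Red (15 min; ex 550/em 610 nm). IC2xB is the concentration doubling basal (lowest) fluorescence. Means of three experiments.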

[5] = biological target: T5, NAD-dependent protein deacetylase sirtuin-2 (Homo sapiens, UniProt Q8IXJ6); test: Inhibition of His-tagged human recombinant SIRT2 expressed in Escherichia coli using Cbz-Lys(Ac)-AMC as substrate by fluorescence assay
T5 sequence (Q8IXJ6 whole entry): T1 sequence (whole entry)

Sequence of Histone deacetylase 1 (Q13547 whole entry): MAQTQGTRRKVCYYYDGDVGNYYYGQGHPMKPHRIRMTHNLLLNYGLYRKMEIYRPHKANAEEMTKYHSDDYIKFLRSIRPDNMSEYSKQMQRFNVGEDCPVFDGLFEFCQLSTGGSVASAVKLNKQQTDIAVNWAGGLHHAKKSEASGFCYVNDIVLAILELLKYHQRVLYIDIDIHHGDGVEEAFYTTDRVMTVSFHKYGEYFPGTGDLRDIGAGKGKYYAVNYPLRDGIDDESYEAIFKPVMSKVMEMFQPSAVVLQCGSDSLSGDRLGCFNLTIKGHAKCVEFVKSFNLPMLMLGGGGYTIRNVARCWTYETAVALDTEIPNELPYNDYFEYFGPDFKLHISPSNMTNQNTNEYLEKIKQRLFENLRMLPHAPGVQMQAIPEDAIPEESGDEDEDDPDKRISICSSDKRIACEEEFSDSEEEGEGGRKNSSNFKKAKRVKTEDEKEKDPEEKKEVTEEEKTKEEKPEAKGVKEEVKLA

Structure (SMILES)	inhibition [1]	inhibition (Histone deacetylase 1)	inhibition [2]	IC50 [3]	INH [4]	IC50 [5]
NC(=O)C1CCCc2c(-c3csc4ccccc34)n[nH]c21 (racemic)	44%	inactive	inactive			
CNC(=O)C1CCCc2c(-c3ccc(Cl)cc3)n[nH]c21 (racemic)	< 20%	inactive	inactive			
CC1(C)Cc2c(-c3ccc(Cl)c(Cl)c3)n[nH]c2C(C(N)=O)C1 (racemic)	28%	inactive	inactive			
CCOC(=O)C1CCCc2c(-c3ccc(Cl)c(F)c3)n[nH]c21 (racemic)	< 20%	inactive	inactive			
NC(=O)C1CC(c2ccccc2)Cc2c(-c3ccc(Cl)cc3)n[nH]c21 (mixture of isomers)	62%	inactive	inactive			
NC(=O)C1CCCc2c(-c3ccc(F)cc3)n[nH]c21 (racemic)	< 20%	inactive	inactive			
NC(=O)C1CCCc2c(-c3cc4cc(Br)ccc4s3)n[nH]c21 (racemic)	33%	inactive	inactive			
CC1(C)Cc2c(-c3cc4ccccc4s3)n[nH]c2C(C(N)=O)C1 (racemic)	67%	inactive	inactive			
NC(=O)C1CCCCCc2c(-c3ccc(Cl)cc3)n[nH]c21 (racemic)	22%	inactive	inactive			
NC(=O)C1CCCc2c(-c3ccc(Br)cc3)n[nH]c21 (racemic)	47%	inactive	inactive	1.9 µM	1.5 µM	
NC(=O)C1CCCc2c(-c3cc4ccccc4[nH]3)n[nH]c21 (racemic)	43%	inactive	inactive			
CC1(C)Cc2c(-c3ccc(Br)cc3)n[nH]c2C(C(N)=O)C1 (racemic)	42%	inactive	inactive			
Cn1cc(-c2n[nH]c3c2CCCC3C(N)=O)c2ccccc21 (racemic)	< 20%	inactive	inactive			
COc1ccc(-c2n[nH]c3c2CCCC3C(N)=O)cc1 (racemic)	< 20%	inactive	inactive			
NC(=O)C1CCCc2c(-c3ccccc3Cl)n[nH]c21 (racemic)	11%	inactive	inactive			
NC(=O)C1CCCCc2c(-c3ccc(Cl)cc3)n[nH]c21 (racemic)		inactive	inactive	2.1 µM	0.8 µM	6.8 µM
NC(=O)C1CCCc2c(-c3ccc(C(F)(F)F)cc3)n[nH]c21 (racemic)	< 20%	inactive	inactive			

Structure (SMILES)	inhibition [1]	inhibition (Histone deacetylase 1)	inhibition [2]	IC50 [3]	INH [4]	IC50 [5]
NC(=O)C1CCCc2c(-c3ccc(Cl)cc3Cl)n[nH]c21 (racemic)	< 20%	inactive	inactive			
NC(=O)C1CCCc2c(-c3cc4ccccc4o3)n[nH]c21 (racemic)		inactive	inactive	3.1 µM		9 µM
NC(=O)C1CCCc2c(-c3ccccc3)n[nH]c21 (racemic)	< 20%	inactive	inactive			
NC(=O)C1CCCc2c(-c3cccc(Cl)c3)n[nH]c21 (racemic)	< 20%	inactive	inactive			
NC(=O)C1CCCc2c(-c3nc4ccccc4s3)n[nH]c21 (racemic)		inactive	inactive	2.2 µM	0.9 µM	8.3 µM
NC(=O)C1Cc2ccccc2Cc2c(-c3ccc(Cl)cc3)n[nH]c21 (racemic)	50%	inactive	inactive			
NC(=O)C1CCCc2c(-c3cc(Br)cs3)n[nH]c21 (racemic)	< 20%	inactive	inactive	11 µM		
NC(=O)C1CCCc2c(-c3ccc(Cl)c(F)c3)n[nH]c21 (racemic)	44%	inactive	inactive	2.6 µM		
NC(=O)C1CC2(Cc3c(-c4ccc(Cl)cc4)n[nH]c31)OCCO2 (racemic)	< 20%	inactive	inactive			
Cn1c(-c2n[nH]c3c2CCCC3C(N)=O)cc2ccccc21 (racemic)		inactive	inactive	2.7 µM		7.8 µM
NC(=O)C1CCCc2c(-c3cccs3)n[nH]c21 (racemic)	< 20%	inactive	inactive			
Cc1ccc(-c2n[nH]c3c2CCCC3C(N)=O)cc1 (racemic)	36%	inactive	inactive	6.2 µM		
CC1(C)CCC(C(N)=O)c2[nH]nc(-c3ccc(Cl)cc3)c21 (racemic)	< 20%	inactive	inactive			
NC(=O)C1CCCc2c(-c3cc4ccccc4s3)n[nH]c21 (racemic)		inactive	inactive	1.7 µM		5.3 µM
Cn1c(-c2n[nH]c3c2CC(C)(C)CC3C(N)=O)cc2ccccc21 (racemic)	< 20%	inactive	inactive			
Cn1c(-c2n[nH]c3c2CCCC3C(N)=O)cc2cc(Cl)ccc21 (racemic)	51%	inactive	inactive			
